Legend:
Assay type in all cases: ADME, organism-based
Conditions in all cases: in vivo
[1] = test system: Escherichia coli; experiment: Drug uptake per mg of protein in Escherichia coli O4 at 0.1 uM after 10 mins
Procedure, shortened: (§1)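 Washed stationary-phase bacteria in PBS (10^8 to 10^9 cells/mL; OD650 ca. 0.7) incubated 10 min in the dark at room temperature with photosensitizer. Cells were then centrifuged, supernatant removed, and pellet digested in 2% aqueous SDS. Porphyrin measured by spectrofluorimetry, cell protein by modified Lowry with BSA standard; uptake expressed as nmol photosensitizer per mg cell protein.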

[2] = test system: Staphylococcus aureus; experiment: Drug uptake per mg of protein in Staphylococcus aureus ATCC 25923 at 0.1 uM after 10 mins; procedure, shortened: as §1
[3] = test system: Staphylococcus aureus; experiment: Drug uptake per mg of protein in methicillin-resistant Staphylococcus aureus 110 at 0.1 uM after 10 mins
Procedure, shortened: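 Bacterial suspensions (10^8 to 10^9 cells/mL in PBS) were incubated with porphyrin for 10 min in the dark at room temperature, then centrifuged. The pellet was digested in 2% aqueous SDS. Porphyrin was quantified by spectrofluorimetry and cell protein by modified Lowry assay (BSA standard). Uptake is given as nmol per mg cell protein.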

Q: What does the source list for O=C(O)c1ccc(-c2c3nc(c(-c4ccncc4)c4ccc([nH]4)c(-c4ccncc4)c4nc(c(-c5ccncc5)c5ccc2[nH]5)C=C4)C=C3)cc1 [PORPHIRIN]?
A: Drug uptake [1]: 1.2 nmol/mg; Drug uptake [2]: 1.54 nmol/mg; Drug uptake [3]: 1.5 nmol/mg

From ChEMBL document CHEMBL1149289, “Synthesis and antibacterial activity of new poly-S-lysine-porphyrin conjugates” (J Med Chem, 2004)
